A short description of data set [1]: Antioxidant activity assessed as DPPH radical scavenging activity at 0.025 to 0.1 mg/ml incubated for 30 mins in dark by spectrophotometric analysis. Format: functional. (In general: DPPH is a stable violet radical that fades when it is reduced.)
For data set [2], the system named is Erythrocyte. As to the kind of experiment: Hemolytic activity in human erythrocytes assessed as change in cell shape by measuring discocytes level at 0.1 mg/ml incubated for 60 mins by […]. It counts as ADME, cell-based. Particulars: 1 h.
Data set [3] is described as follows: Induction of hemolysis in human erythrocytes assessed as effect on osmotic resistance at 0.1 mg/ml incubated for 60 mins by erythrocyte osmotic fragility assay. Format: cell-based. Conditions: 1 h. In a few lines: (§1)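 After 60 min of compound treatment, RBC osmotic resistance was expressed as %NaCl and compared with untreated control cells (p < 0.05).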
Data set [4] concerns Erythrocyte. As to the kind of experiment: Cytoprotection against AAPH-induced haemolysis in human erythrocytes at 0.01 to 1 mg/l pre-incubated for 20 mins before 60 mM AAPH addition for 4 hrs by spectrophotometric analysis. Conditions: in the assay text read “0.025 to 0.1 mg/ml” for “0.01 to 1 mg/l”. It counts as functional. The method in brief:
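Human erythrocytes (RBCs) pre-incubated 20 min with compound or the standards Trolox and BHT, then challenged with 60 mM AAPH to induce free-radical haemolysis. Data are means SD (n = 4), with significance set at p < 0.05.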

Data set [5] in a line: Metal chelating activity of the compound assessed as inhibition of Fe2+-ferrozine complex formation incubated for 10 mins by spectrophotometric analysis. Format: functional.
Data set [6] is described as follows: Hemolytic activity in human erythrocytes at 0.1 mg/ml incubated for 60 mins by spectrophotometric analysis. Format: ADME, cell-based, Erythrocyte. Conditions: read-out: Activity. The method in brief: (§2)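 RBCs were incubated with compound for 60 min. Haemolysis below 5% was taken as not significant.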
A short description of data set [7]: Antioxidant activity assessed as ferric ion reducing activity using Fe3+(CN-)6 incubated for 20 mins by spectrophotometric analysis. It counts as functional.
Data set [8] can be described thus: Antioxidant activity assessed as DPPH radical scavenging activity at 0.1 mg/ml incubated for 30 mins in dark by spectrophotometric analysis relative to trolox. It counts as functional.
The nature of data set [9]: Hemolytic activity in human erythrocytes at 0.05 mg/ml incubated for 60 mins by spectrophotometric analysis. It counts as ADME, cell-based, Erythrocyte. Conditions: read-out: Activity. In a few lines: as §2
A short description of data set [10]: Hemolytic activity in human erythrocytes at 0.025 mg/ml incubated for 60 mins by spectrophotometric analysis. Format: ADME, cell-based, Erythrocyte. Conditions: read-out: Activity. In a few lines:
as §2

Data set [11] relates to Erythrocyte. Kind of data set: Hemolytic activity in human erythrocytes assessed as echinocytes/spherocytes formation incubated for 60 mins by microscopic analysis. Conditions: 1 h. It counts as ADME, cell-based. The method in brief: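 RBCs were incubated with compound for 60 min, and cell morphology was then assessed by optical microscopy for echinocytes, spherocytes and RBC ghosts.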

Data set [12] in a line: Induction of hemolysis in human erythrocytes assessed as reduction in osmotic resistance at 0.1 mg/ml incubated for 60 mins by erythrocyte osmotic fragility assay relative to NaCl (reference value: 0.451%). Format: cell-based. More on the design: scale not given: the % may be the effect or the level left. Particulars: 1 h. The method in brief:
as §1

Data set [13] can be described thus: Induction of hemolysis in human erythrocytes assessed as change in RBC shape by measuring echinocytes and spherocytes level at 0.1 mg/ml preincubated for 60 mins followed by AAPH induction measured after 4 hrs by […]. It counts as cell-based.
Data set [14] in a line: Antioxidant activity assessed as ferric ion reducing activity using Fe3+(CN-)6 at 0.1 mg/ml incubated for 20 mins by spectrophotometric analysis relative to BHT. Format: functional.
Data set [15] can be described thus: Antioxidant activity assessed as ferric ion reducing activity using Fe3+(CN-)6 at 0.1 mg/ml incubated for 20 mins by spectrophotometric analysis relative to trolox. More on the design: scale not given: the % may be the effect or the level left. It counts as functional.
Data set [16] can be described thus: Antioxidant activity assessed as DPPH radical scavenging activity incubated for 30 mins in dark by spectrophotometric analysis. Format: functional.
Data set [17] is described as follows: Antioxidant activity assessed as ferric ion reducing activity using Fe3+(CN-)6 at 0.025 to 0.1 mg/ml incubated for 20 mins by spectrophotometric analysis relative to BHT. Format: functional.
Data set [18] is described as follows: Antioxidant activity assessed as DPPH radical scavenging activity at 0.1 mg/ml incubated for 30 mins in dark by spectrophotometric analysis relative to BHT. It counts as functional.
Data set [19] can be described thus: Antioxidant activity assessed as ferric ion reducing activity using Fe3+(CN-)6 at 0.025 to 0.1 mg/ml incubated for 20 mins by spectrophotometric analysis relative to trolox. It counts as functional. More on the design: scale not given: the % may be the effect or the level left.

Molecules are shown by their SMILES. Calls of active or inactive are those of the source. No cut-off for these calls is given here. Bounds are passed on as bounds.

Regarding `CSc1nc2c(c(=O)n(C)c(=O)n2C)n1C`, the Activity in data set [1] is less than 10%; with Erythrocyte [2], “Non-Toxic”; in data set [3], “Non-Toxic”; in the data set with Erythrocyte [4], 10%. Besides, the result in [5] was inactive. The hemolysis at 1 h, 0.1 mg/ml in [6] fell in the range of 0 to 5%.

As for `CCCSc1nc2c(c(=O)n(C)c(=O)n2C)n1C`, the Activity in data set [1] is less than 10%; in the data set with Erythrocyte [2] it was “Non-Toxic”; in [3], “Non-Toxic”. Besides, the outcome (in the data set on Erythrocyte [4]; in data set [5]) was inactive. The hemolysis at 1 h, 0.1 mg/ml in [6] lay within 0 to 5%.

As to `Cc1cc(C(C)(C)C)c(O)c(C(C)(C)C)c1`, the result in data set [7] and in data set [8] was Active.

For `Cn1c(=S)c2c(ncn2C)n(C)c1=S`, the Activity in data set [1] was less than 10%; in the data set with Erythrocyte [2] it was “Non-Toxic”; in [3], “Non-Toxic”. The outcome with Erythrocyte [4] was Active. The result in data set [5] was inactive. For the same compound, the hemolysis at 1 h, 0.1 mg/ml in [6] fell in the range of 0 to 5%.

Regarding `Cn1c(=O)c2c(nc(Sc3ccccc3)n2C)n(C)c1=O`, the Activity was less than 10% in data set [1]; “Toxic” in [3]; “Toxic” with Erythrocyte [11]; 0.488% in data set [12]; “Toxic” in [13]. Further, the hemolysis at 1 h, 0.05 mg/ml in [9] is 26.9%. The outcome (in the data set on Erythrocyte [4]; in data set [5]) was inactive. Besides, the hemolysis at 1 h, 0.025 mg/ml in data set [10] is less than 5%. Besides, the hemolysis at 1 h, 0.1 mg/ml in [6] is 57.2%.

On to `Cn1c(=O)c2c(nc(SC(=S)N3CCCC3)n2C)n(C)c1=O`, for which the outcome (in [14]; in the data set on Erythrocyte [4]) was Active. Besides, the Activity in [15] is 65%; in data set [16], “Dose-dependent effect”; with Erythrocyte [2] it was “Non-Toxic”; in [3] it was “Non-Toxic”; in data set [7], “Dose-dependent effect”; in [8] it was 67%. The outcome in [5] was inactive. Further, the hemolysis at 1 h, 0.1 mg/ml in data set [6] lay in the range of 0 to 5%.

On to `Cn1c(=S)c2c(ncn2C)n(C)c1=O`, for which the Activity in data set [1] was less than 10%; in the data set with Erythrocyte [2], “Non-Toxic”; in data set [3], “Non-Toxic”. For the same compound, in the data set on Erythrocyte [4], the result was Active. Further, the result in data set [5] was inactive. Moreover, in data set [6], the hemolysis at 1 h, 0.1 mg/ml lay in the range of 0 to 5%.

As to `CC(C)Sc1nc2c(c(=O)n(C)c(=O)n2C)n1C`, the Activity entry is “Non-Toxic” with Erythrocyte [2]; “Non-Toxic” in data set [3]; 10% with Erythrocyte [4]; 34% in [8]; 38% in data set [19]. Besides, the result in data set [17] and in data set [18] was Active. In data set [5], the result was inactive. For the same compound, the hemolysis at 1 h, 0.1 mg/ml in [6] fell in the range of 0 to 5%.

Consider `Cn1c(=O)c2c(nc(SC(C)(C)C)n2C)n(C)c1=O`, for which the Activity is less than 10% in data set [1], “Non-Toxic” in the data set with Erythrocyte [2] and “Non-Toxic” in [3]. The outcome (with Erythrocyte [4]; in [5]) was inactive. Also, in [6], the hemolysis at 1 h, 0.1 mg/ml lay in the range of 0 to 5%.

As to `CCSc1nc2c(c(=O)n(C)c(=O)n2C)n1C`, the Activity in [1] is less than 10%; with Erythrocyte [2], “Non-Toxic”; in [3], “Non-Toxic”; with Erythrocyte [4], 10%. The result in data set [5] was inactive. The hemolysis at 1 h, 0.1 mg/ml in [6] fell in the range of 0 to 5%.

For `Cc1c(C)c2c(c(C)c1O)CCC(C)(C(=O)O)O2` (centres undefined), in the data set on Erythrocyte [4], the result was Active.

With `Cn1c(=O)c2c(ncn2C)n(C)c1=O` [CAFFEINE], the Activity in data set [1] is less than 10%; in the data set with Erythrocyte [2], “Non-Toxic”; in data set [3], “Non-Toxic”; in the data set on Erythrocyte [4], 10%. The result in data set [5] was inactive. Also, the hemolysis at 1 h, 0.1 mg/ml in data set [6] is 0 to 5%.

These data come from ChEMBL document CHEMBL4428045, “Antioxidant properties of thio-caffeine derivatives: Identification of the newly synthesized 8-[(pyrrolidin-1-ylcarbonothioyl)sulfanyl]caffeine as antioxidant and highly potent cytoprotective agent” (Bioorg Med Chem Lett, 2016).
